From the EternaBench riboswitch data come the findings set out here.

The data set deals with MS2 coat protein. Put plainly: apparent Kd, MS2 coat protein; higher = weaker binding; RNA-MaP array; FMN 200 µM where present. In outline: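 Designs on Illumina sequencing-chip clusters, transcribed by stalled E. coli RNA polymerase, were exposed to SNAP-549-labelled MS2 coat protein in doubling steps from 0.7 or 1.5 nM up to 3 µM, without and then with constant ligand. The buffer held 100 mM Tris-HCl pH 7.5, 80 mM KCl, 4 mM MgCl2, BSA, DTT, yeast tRNA and Tween-20. Apparent Kd values are medians of filtered per-cluster binding-curve fits to green signal normalised to red-channel RNA signal and control-cluster median Fmax.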

Where [1] appears, read: designed as: OFF switch for flavin mononucleotide, no ligand.
Where [2] appears, read: ligand present: flavin mononucleotide, designed as: OFF switch for flavin mononucleotide.
The mark [3] stands for this setting: designed as: ON switch for flavin mononucleotide, no ligand.
Setting [4] is: ligand present: flavin mononucleotide, designed as: ON switch for flavin mononucleotide.

For orientation: apparent Kd means a dissociation constant that holds for the conditions of the assay. Regarding “GGAUAGGACAGAGGAUAUACGUGCUAGAGAUACUAGCAAAAUUUCCUCACAUGAGGAUCACCCAUGUAGAAGGCUGUCCUAUUG”, the “apparent Kd” value is 15.6 nM under setting [1] and 460 nM under setting [2].

As to “AGUGUCAUUUAGAAGGCCUCAUGACAUGAGGAUCACCCAUGUUAUCAUGGGAGGAUAUGGAUGAUAUAGUUAUGUUUCGUAGUA”, the “apparent Kd” value runs as follows: under setting [3], 307 nM; under setting [4], 112 nM.

In the case of “UCGCCAGGUACAGGAUAUGUGGAUCAGUUAAGUAACUUACUGAACAUGAGGAUCACCCAUGUAUCACAGAAGGGUGCCUCAAAA”, the “apparent Kd” value stood at 164 nM under setting [3] and 11.1 nM under setting [4].

Regarding “UGGUACUAGGGAGGAUAUGGGAAGAUACAUGAGGAUCACCCAUGUUUAAGAAUGCCGAGAGGCAACUAGAAGGCCCUAGUAUCU”, the “apparent Kd” value was found to be 382 nM under setting [3] and 18.9 nM under setting [4].

Consider “GAUUGAAAAGGAUAUACAUGAGGAUCACCCAUGUGCUUCAGCUAGGAGACUAGCAUUGGUAGAAGGUUUUAAUC”, for which the “apparent Kd” value was found to be 22.2 nM under setting [1] and 43.9 nM under setting [2].

On to “AUAGACAUACAGCCACAUGAGGAUCACCCAUGUACGCUGACGAGAAGGGUCAGCUAGCAGAGGUGACAGGAUAUCGGACAUGAA”, for which the “apparent Kd” value by setting is: under setting [3], 149 nM; under setting [4], 89 nM.

In the case of “GGUGUAUAUGAGAAGGCGAUCAUGAAACAUGAUCGAGGAUAUCAUGUAAACAUGAGGAUCACCCAUGUAUGGGAAUAAUGCACC”, the “apparent Kd” value came out at 120 nM under setting [3] and 13.6 nM under setting [4].

As to “AGCUGUGGCCAAGGAUAUCUAACCUUAAAUACCGACGUAUAGUCGGACAUGAGGAUCACCCAUGUGGAGAAGGUGGUCUCAGCA”, the “apparent Kd” value reads like this: under setting [1], 25.3 nM; under setting [2], 37.3 nM.

As for “AAUUACAGAUGAGGAUAUUGACAUGAGGAUCACCCAUGUAUUUGGGAAUGUUUACUGAAUUCUUACGAGAAGGUAUACGUACUU”, the “apparent Kd” value is, setting by setting: under setting [1], 122 nM; under setting [2], 94.3 nM.

As to “GCAAGGCAUGUAGGAUAUCGAGCUCAAAGAGCUCGAGAAGGACAUGAGGAUCACCCAUGUGCUCACAGACAGUGAGCGCCAUGC”, the “apparent Kd” value under setting [1] turned out to be 35.4 nM and the “apparent Kd” value under setting [2] was 114 nM.

Take “GGAUGACAAAGUCAUCCAAAUCGAACAUGAGGAUCACCCAUGUAGGAUAUCCUACUCAAAGAGUAGGAGAAGGACAUGUGCUUU”: the “apparent Kd” value runs as follows: under setting [1], 53.1 nM; under setting [2], 178 nM.

With “GCAGGCUUCGAGAAGGACAUGAGGAUCACCCAUGUGCGUGUGAAGCAGCCGUGAGGCUGCAUCAUGUAGGAUAUCGGAGUCUGA”, the “apparent Kd” value came to 74.5 nM under setting [1] and 500 nM under setting [2].

For “CUCCGGCGUGUAGGAUAUGGAUCCGAUUAGGAUCCAGAAGGACAUGAGGAUCACCCAUGUACAUGUAAACAGUCAUCACCGGAG”, the “apparent Kd” value under setting [1] came to 6.24 nM and the “apparent Kd” value under setting [2] worked out at 6.99 nM.

For “CACCGGUGUACAGGAUAUGCAUCUACGUGGGCUGCAGAAGGGUACAUGAGGAUCACCCAUGUCAACGAAUCCUCAAAUUAGCGA”, the “apparent Kd” value under setting [1] worked out at 1030 nM and the “apparent Kd” value under setting [2] worked out at 1130 nM.

As to “GCAUGGAAAGUGAGGAUAUACCACUGGAUACAGUGGUAGAAGGCACAUGAGGAUCACCCAUGUCUCUACCAUGC”, the “apparent Kd” value amounted to 13.6 nM under setting [1] and 30.8 nM under setting [2].

“CUUUUGUGAGGAUAUUAGUAGUAAUACAAUAGUAUUACUACUGAGAAGGCACAUGAGGAUCACCCAUGUUCCUC”: the “apparent Kd” value was 38.2 nM under setting [1] and 147 nM under setting [2].

In the case of “UUUGAUUGCACAGGAUAUUGUCAUUUGAGUUGUCAAGAAGGGUGUACAUGAGGAUCACCCAUGUAAUGGUUGCCUCGCUGACUU”, the “apparent Kd” value came to 95.7 nM under setting [1] and 272 nM under setting [2].

Turning to “AUAGUUAGUAUAGAUGAGGGCAGCAGAAGGCAAUAUGCUUGUGCCGACAUGAGGAUCACCCAUGUUGAGGAUAUGCGUCCUUCG”, the “apparent Kd” value is, setting by setting: under setting [1], 6 nM; under setting [2], 16.9 nM.

For “AAAAAGUGAGGAUAUCGGAAAAAAAAAAAAAAAAAAAAAAACGAGAAGGCACAUGAGGAUCACCCAUGUAAAAA”, the “apparent Kd” value runs as follows: under setting [1], 42.3 nM; under setting [2], 33.6 nM.

For “GCGUCAUGCAGAGGAUAUUGUUGCGGAUCUCUAUAAGAAGGCUGUACAUGAGGAUCACCCAUGUCACCACAUGAGGGUCACGUG”, the “apparent Kd” value reads like this: under setting [1], 22.1 nM; under setting [2], 41.2 nM.

Take “GGGCACGGAGGAUAUACAUGAGGAUCACCCAUGUGAUUAGGGCAGUACUUGCCGAUCCGUAGAAGGUUGGCCGA”: the “apparent Kd” value reads like this: under setting [1], 26.1 nM; under setting [2], 26.8 nM.

As for “AGCUGGUGACAGCAUCGAGCUUAACAUGAGGAUCACCCAUGUAGAAGGCUGUACGGUUACCGUACAGAGGAUAUACAUAGCUCG”, the “apparent Kd” value by setting is: under setting [1], 6.79 nM; under setting [2], 7.04 nM.

Take “UUUACAUGAGGAUCACCCAUGUUUAGAAAGAUUAAUUUAAGUGAGGAUAUACAUAAUAAUAAAUUGUAGAAGGCACUGGGUACA”: the “apparent Kd” value runs as follows: under setting [3], 19.3 nM; under setting [4], 20.6 nM.

With “GUUAUGUUAGGAUAUGCUUAUGGUGGGUGCUCAGAUAUGAUGCAGAAGGGACAUGAGGAUCACCCAUGUACUGU”, the “apparent Kd” value by setting is: under setting [1], 484 nM; under setting [2], 310 nM.

As for “GUAGCAAUCGGAGGAUAUUCAUGAAACAUGAGGAUCACCCAUGUUAAUAUGGGAGAAGGCCGAUUGCUACAAGAGCGAAAGCUC”, the “apparent Kd” value turned out to be 8.58 nM under setting [3] and 5.76 nM under setting [4].

On to “UGUUGUAUUACAGGAUAUCUGUUAUUUUUAUUUAGAGAAGGGUAUUCACAUGAGGAUCACCCAUGUAUAUACGAGGAAGUUGUG”, for which the “apparent Kd” value under setting [3] came out at 57.3 nM and the “apparent Kd” value under setting [4] amounted to 61.4 nM.

Take “AUUUCGUCAGGAUAUCCUAGUAAUUGUUUCAUAUUUACAAAGGAGAAGGGACAUGAGGAUCACCCAUGUUUGUC”: the “apparent Kd” value came out at 24.7 nM under setting [1] and 23.1 nM under setting [2].

With “UGUCGGAGCAGAGGAUAUUACAUGAGGAUCACCCAUGUAUAAACCAAUAGCUGGAAACAGCAAUGUAAGAAGGCUGCUCCGACA”, the “apparent Kd” value under setting [1] was 5.28 nM and the “apparent Kd” value under setting [2] came out at 10.1 nM.

For “CAGACGUCAGGAUAUCUGAUGUCUAACUUCGGUUAGACAUCAGAGAAGGGACAUGAGGAUCACCCAUGUCUGAA”, the “apparent Kd” value under setting [1] came to 25.4 nM and the “apparent Kd” value under setting [2] was found to be 23.6 nM.

For “UGGUUGCGAGUAGGAUAUGGUGUUUUUGUUUGGUUAGAAGGGUUCGUGAUUGUGACAUGAGGAUCACCCAUGUGUGUUGUUGUU”, the “apparent Kd” value under setting [3] turned out to be 63.6 nM and the “apparent Kd” value under setting [4] stood at 70.5 nM.

Regarding “AUAAGCUCGUCAGGAUAUACGUCACUGCGUCAGCAGUGUGGUAAGAUCACAUGAGGAUCACCCAUGUAGAAGGGACGAGCUGAU”, the “apparent Kd” value runs as follows: under setting [1], 14.7 nM; under setting [2], 266 nM.

In the case of “GGAGCAACAUGAGGAUCACCCAUGUAGGAUAUCGCUAUUGUAAUCAUGAAACAUGAUUACAAUAGCGAGAAGGACAUAUGCUAA”, the “apparent Kd” value came to 10.6 nM under setting [1] and 12.5 nM under setting [2].

Consider “GUAGCAAUCGGAGGAUAUUCAUGAUACAUGAGGAUCACCCAUGUUAAUAUGGGAGAAGGCCGAUUGCUACAAGAGCGAAAGCUC”, for which the “apparent Kd” value came out at 47.9 nM under setting [3] and 8.05 nM under setting [4].

With “UGUCGGAGCAGAGGAUAUUACAUGAGGAUCACCCAUGUAUGAACCAAUAGCUGGAAACAGCAAUGAAAGAAGGCUGCUCCGACA”, the “apparent Kd” value stood at 5.38 nM under setting [1] and 5.13 nM under setting [2].

For “AAAAAACAUGAGGAUCACCCAUGUGAGGAUAUGCGAAAAAAAAAAAAAAAAAAAAAAAGCAGAAGGUACAAAAA”, the “apparent Kd” value is 92.2 nM under setting [1] and 47.6 nM under setting [2].

With “ACUGCAUAGGCAGGAUAUGCAAUAAUUCGAAUAAAAUAUAACGAAUUAACAUGAGGAUCACCCAUGUAGAAGGGCCUGUGCAGU”, the “apparent Kd” value by setting is: under setting [1], 6.46 nM; under setting [2], 5.46 nM.

In the case of “GAGGGUUAAGGAUAUACAUGAGGAUCACCCAUGUAUGGCAAGCCAUAAUCCUCAUUAAGUAGAAGGUAACCUUC”, the “apparent Kd” value by setting is: under setting [1], 11.7 nM; under setting [2], 15.3 nM.

Consider “ACAUGAUUCAAGAAGGAUGUAUUUGAUUUGAUCAUAGGAUAUUGUUAUUUUGUUUACUCUAAUAACAUGAGGAUCACCCAUGUA”, for which the “apparent Kd” value reads like this: under setting [3], 14.4 nM; under setting [4], 10.4 nM.

Regarding “GGGACCAACACAGGAUAUGCUAUCCUUUGGGUAGCAGAAGGGUGAAACAUGAGGAUCACCCAUGUGGUUCCAGGGCGUGAGCCC”, the “apparent Kd” value runs as follows: under setting [3], 1580 nM; under setting [4], 99.6 nM.

Take “GGACAUGUCGUCUACAUGAGGAUCACCCAUGUCGAUAGACAUGAGGAUAUCGAUACAAAUUGUAUCGAGAAGGCAUGCAGGUCC”: the “apparent Kd” value under setting [3] worked out at 18.7 nM and the “apparent Kd” value under setting [4] came to 17.7 nM.

Regarding “AUAGAAGACUAGAAGGACCUAGUUGUAUAUUGUCGAGGUAUAUAAUUAGGUAGGAUAUGGGACAUGAGGAUCACCCAUGUCUUG”, the “apparent Kd” value by setting is: under setting [3], 8.27 nM; under setting [4], 7.5 nM.

For the sequence “GCUAGUCAUGUCAGGAUAUGCUGUACCUUGGUACAGCAGAAGGGACAUGAGGAUCACCCAUGUGCCUAACUAGC”, the “apparent Kd” value by setting is: under setting [1], 39 nM; under setting [2], 416 nM.

On to “GCCUUAUCGGUCAGGAUAUACACCCGUUAGUUGUUGUAGAAGGGACAUGAGGAUCACCCAUGUACAUUACAUUG”, for which the “apparent Kd” value under setting [1] turned out to be 22.8 nM and the “apparent Kd” value under setting [2] was 60 nM.

For “GCCAUCACAUGAGGAUAUGCUCCCGUUUCGGGAGCAGAAGGCAUGUCAUAAGACAUGAGGAUCACCCAUGUAUUUAAGAUGGCA”, the “apparent Kd” value reads like this: under setting [3], 227 nM; under setting [4], 9.52 nM.

“AUUGUGUUAGGAUAUGCUUAUGGUGGGUAGUCCAGUAUGAAGUAGAAGGGACAUGAGGAUCACCCAUGUGCUCA”: the “apparent Kd” value runs as follows: under setting [1], 60.1 nM; under setting [2], 56.2 nM.

As to “GGACAUGUCGUCUACAUGAGGAUCACCCAUGUCGAUAGACAUGAGGAUAUCGAUAAGAAUUGUAUCGAGAAGGCAUGUAGGUCC”, the “apparent Kd” value is, setting by setting: under setting [3], 68.4 nM; under setting [4], 50.6 nM.

Turning to “GUCAGCUCGUGAGGAUAUACAACACUGCUUGGGCAGUGUAUUAAGAUCACAUGAGGAUCACCCAUGUAGAAGGCACGAGCUGAU”, the “apparent Kd” value turned out to be 13.9 nM under setting [1] and 216 nM under setting [2].

“GCUGUCGCAUGAGGAUAUGGUCAGCUUUGCUGACCAGAAGGCAUGUCAAUAGACAUGAGGAUCACCCAUGUAGUUAGGGCGGCU”: the “apparent Kd” value was determined as 571 nM under setting [3] and 57.4 nM under setting [4].
